Measured values: ChEMBL document CHEMBL4680091, “Discovery of Novel Spiro[3H-indole-3,2'-pyrrolidin]-2(1H)-one Compounds as Chemically Stable and Orally Active Inhibitors of the MDM2-p53 Interaction” (J Med Chem, 2016)

Key:
SJSA-1 = test: Antiproliferative activity against human SJSA-1 cells expression wild type p53 incubated for 3 days by Alamar Blue dye based assay; format: functional, cell-based; details: SJSA-1, 72 h
SK-OV-3 = test: Antiproliferative activity against human SK-OV-3 cells expression p53 mutant incubated for 3 days by Alamar Blue dye based assay; format: functional, cell-based; details: SK-OV-3, 72 h
Summary of the method: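 p53-mutant SK-OV-3 cells were used in a growth/proliferation assay, with compounds tested up to 25 μM.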

[1] = target: Tumour suppressor p53/oncoprotein Mdm2 (Homo sapiens, UniProt Q00987); test: Inhibition of GST-tagged MDM2 (amino acids 17 to 111 residues)/p53 (unknown origin) interaction incubated for 15 mins by; format: protein assay
Sequence of Tumour suppressor p53/oncoprotein Mdm2 (P04637 whole entry, the tested form may be a part): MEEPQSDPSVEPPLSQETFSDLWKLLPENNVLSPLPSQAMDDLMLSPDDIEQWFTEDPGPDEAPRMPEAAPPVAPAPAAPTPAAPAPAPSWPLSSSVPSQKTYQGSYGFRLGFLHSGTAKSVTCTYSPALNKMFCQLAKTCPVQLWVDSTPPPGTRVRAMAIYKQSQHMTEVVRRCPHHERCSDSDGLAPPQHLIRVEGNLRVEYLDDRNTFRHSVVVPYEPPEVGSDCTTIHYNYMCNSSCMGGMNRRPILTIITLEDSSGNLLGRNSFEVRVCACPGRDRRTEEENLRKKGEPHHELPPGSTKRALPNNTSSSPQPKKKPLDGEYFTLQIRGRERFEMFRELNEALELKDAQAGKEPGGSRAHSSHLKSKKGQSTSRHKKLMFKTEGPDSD
Sequence of Tumour suppressor p53/oncoprotein Mdm2 (Q00987 whole entry, the tested form may be a part): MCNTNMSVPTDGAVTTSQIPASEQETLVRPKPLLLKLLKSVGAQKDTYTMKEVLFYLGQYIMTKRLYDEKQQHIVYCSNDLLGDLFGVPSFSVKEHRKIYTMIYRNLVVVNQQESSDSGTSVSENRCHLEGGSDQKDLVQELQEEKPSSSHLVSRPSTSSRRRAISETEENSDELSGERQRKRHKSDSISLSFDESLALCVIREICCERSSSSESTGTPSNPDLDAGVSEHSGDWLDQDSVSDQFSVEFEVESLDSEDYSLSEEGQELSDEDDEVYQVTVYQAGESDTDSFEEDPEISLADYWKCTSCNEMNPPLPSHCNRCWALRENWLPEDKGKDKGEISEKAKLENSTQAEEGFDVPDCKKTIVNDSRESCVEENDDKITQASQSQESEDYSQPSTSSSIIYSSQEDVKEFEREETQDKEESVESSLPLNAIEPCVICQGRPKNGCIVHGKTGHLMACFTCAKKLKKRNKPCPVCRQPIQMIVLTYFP

[2] = Volume of distribution at steady state in NMRI mouse at 5 mg/kg, iv; format: ADME, organism-based; details: in vivo, read-out: Vdss
Summary of the method: (§1)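 Non-tumor-bearing female NMRI nude mice were given a single dose by one of two routes. The iv arm received 5 mg/kg as a bolus in 25% HP-B-CD. The po arm received 50 mg/kg in 0.5% Natrosol (pH 7-8, NaOH titrated). Both used 10 ml/kg. Plasma levels were measured by LC/MS/MS, n=3 per dose group. Parameters came from non-compartmental analysis, with AUC0-24h by linear trapezoidal interpolation.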

[3] = Oral bio availability in NMRI mouse at 50 mg/kg; format: ADME, organism-based; details: in vivo; summary of the method: as §1
[4] = AUC (0 to 24 hrs) in NMRI mouse at 50 mg/kg, po; format: ADME, organism-based; set-up: time < 24 hr, route oral, dose 50 mg/kg; details: in vivo; summary of the method: as §1
[5] = Clearance in NMRI mouse at 5 mg/kg, iv; format: ADME, organism-based; details: in vivo; summary of the method: as §1
[6] = Cmax in NMRI mouse at 50 mg/kg, po; format: ADME, organism-based; set-up: route oral, dose 50 mg/kg; details: in vivo; summary of the method: as §1

SMILES | IC50 [1] | also measured
CCOc1cccc(CN2[C@H]3CCN(CC(=O)O)[C@H]3[C@H](c3cccc(Cl)c3F)[C@]23C(=O)Nc2cc(Cl)ccc23)c1 | – | IC50 (SJSA-1): 0.287 µM; IC50 (SK-OV-3): > 25 µM
C[C@@H]1N[C@@]2(C(=O)Nc3cc(Cl)ccc32)[C@@H](c2cccc(Cl)c2)[C@@H]1N (racemic) | 74 µM | –
C[C@H]1[C@@H](N)[C@H](c2cccc(Cl)c2)[C@]2(C(=O)Nc3cc(Cl)ccc32)N1CC1CC1 | 0.563 µM | –
CC(C)CCN1[C@@H](Cn2cncn2)[C@@H](N)[C@H](c2cccc(Cl)c2)[C@]12C(=O)Nc1cc(Cl)ccc12 (racemic) | 2.06 µM | –
CC(C)CN1C[C@@H](N)[C@H](c2cccc(Cl)c2)[C@]12C(=O)Nc1cc(Cl)ccc12 | 0.944 µM | –
O=C1Nc2cc(Cl)ccc2[C@]12N[C@@H](Cn1cncn1)[C@@H]([N+](=O)[O-])[C@@H]2c1cccc(Cl)c1 (racemic) | 5.5 µM | –
NC(=O)c1cccc(C[C@@H]2N[C@@]3(C(=O)Nc4cc(Cl)ccc43)[C@@H](c3cccc(Cl)c3)[C@@H]2[N+](=O)[O-])c1 (racemic) | 18.3 µM | –
O=C(O)CC[C@@H]1N[C@@]2(C(=O)Nc3cc(Cl)ccc32)[C@@H](c2cccc(Cl)c2)[C@@H]1[N+](=O)[O-] (racemic) | 16 µM | –
O=C(O)C[C@@H]1N[C@@]2(C(=O)Nc3cc(Cl)ccc32)[C@@H](c2cccc(Cl)c2)[C@@H]1[N+](=O)[O-] (racemic) | 18.6 µM | –
O=C1Nc2cc(Cl)ccc2[C@]12NC[C@@H]([N+](=O)[O-])[C@@H]2c1cccc(Cl)c1 (racemic) | 36.5 µM | –
O=C1Nc2cc(Cl)ccc2[C@]12CNC[C@@H]2c1cccc(Cl)c1 (racemic) | 36 µM | –
NC(=O)c1ccc([C@H]2C[C@H]3[C@@H](N2)[C@H](c2cccc(Cl)c2F)[C@]2(C(=O)Nc4cc(Cl)ccc42)N3CC2CC2)cc1 | – | Vd [2]: 2 L/kg; bioavailability [3]: 58%; IC50 (SJSA-1): 1.45 µM; AUC(0-t) at 24 h [4]: 100 µM·h; clearance [5]: 7.4 mL/min/kg; IC50 (SK-OV-3): > 25 µM; Cmax [6]: 6.9 µM
COC(=O)c1ccc([C@H]2C[C@H]3[C@@H](N2)[C@H](c2cccc(Cl)c2F)[C@]2(C(=O)Nc4cc(Cl)ccc42)N3CC2CC2)cc1 | 0.081 µM | –
O=C1Nc2cc(Cl)ccc2[C@@]12[C@@H](c1cccc(Cl)c1F)[C@@H]1NCC[C@@H]1N2CC1CC1 | 0.137 µM | IC50 (SJSA-1): 2.61 µM; IC50 (SK-OV-3): > 25 µM
CC(=O)N1CC[C@H]2[C@@H]1[C@H](c1cccc(Cl)c1F)[C@]1(C(=O)Nc3cc(Cl)ccc31)N2CC1CC1 (racemic) | 0.212 µM | –
O=C1Nc2cc(Cl)ccc2[C@]12N[C@@H](Cc1c[nH]cn1)[C@@H]([N+](=O)[O-])[C@@H]2c1cccc(Cl)c1 (racemic) | 15.2 µM | –
